According to ChEMBL document CHEMBL4393681, “The identification of naturally occurring labdane diterpenoid calcaratarin D as a potential anti-inflammatory agent” (Eur J Med Chem, 2019):

Legend:
RAW264.7 [1] = assay: Anti-inflammatory activity in mouse RAW264.7 cells assessed as inhibition of LPS-induced TNFalpha production at 0.1 uM pretreated for 1 hr followed by LPS stimulation and measured after 18 hrs by ELISA relative to control; format: functional; design: scale not given: the % may be the effect or the level left
How it was run: (§1)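 DMSO stocks (100 mM) were tested at 0.1, 1, 5 and 20 µM on LPS-stimulated RAW264.7 cells, with dexamethasone 1 µM as positive control. Secreted TNF-α or IL-6 was normalized to the percentage of viable LPS-stimulated cells at each concentration. Mean of three separate experiments, each in triplicate.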

RAW264.7 [2] = assay: Anti-inflammatory activity in mouse RAW264.7 cells assessed as inhibition of LPS-induced TNFalpha production at 1 uM pretreated for 1 hr followed by LPS stimulation and measured after 18 hrs by ELISA relative to control; format: functional; design: scale not given: the % may be the effect or the level left; how it was run: as §1
RAW264.7 [3] = assay: Anti-inflammatory activity in mouse RAW264.7 cells assessed as inhibition of LPS-induced IL-6 production at 1 uM pretreated for 1 hr followed by LPS stimulation and measured after 18 hrs by ELISA relative to control; format: functional; design: scale not given: the % may be the effect or the level left; how it was run: as §1
[4] = Cytotoxicity against mouse RAW264.7 cells assessed as cell viability at 1 uM incubated for 18 hrs by celltiter-glo luminescent assay relative to control; format: cell-based; conditions: read-out: Activity
How it was run: (§2)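 Non-stimulated RAW264.7 cells were exposed to 0.1, 1, 5 and 20 µM compound from 100 mM DMSO stocks. Percent viability is the mean of three separate experiments with triplicate samples.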

[5] = Cytotoxicity against mouse RAW264.7 cells assessed as cell viability at 5 uM incubated for 18 hrs by celltiter-glo luminescent assay relative to control; format: cell-based; conditions: read-out: Activity; how it was run: as §2
RAW264.7 [6] = assay: Anti-inflammatory activity in mouse RAW264.7 cells assessed as inhibition of LPS-induced TNFalpha production at 20 uM pretreated for 1 hr followed by LPS stimulation and measured after 18 hrs by ELISA relative to control; format: functional; design: scale not given: the % may be the effect or the level left; how it was run: as §1
[7] = Cytotoxicity against mouse RAW264.7 cells assessed as cell viability at 20 uM incubated for 18 hrs by celltiter-glo luminescent assay relative to control; format: cell-based; conditions: read-out: Activity; how it was run: as §2
RAW264.7 [8] = assay: Anti-inflammatory activity in mouse RAW264.7 cells assessed as inhibition of LPS-induced IL-6 production at 0.1 uM pretreated for 1 hr followed by LPS stimulation and measured after 18 hrs by ELISA relative to control; format: functional; design: scale not given: the % may be the effect or the level left; how it was run: as §1
[9] = Cytotoxicity against mouse RAW264.7 cells assessed as cell viability at 0.1 uM incubated for 18 hrs by celltiter-glo luminescent assay relative to control; format: cell-based; conditions: read-out: Activity; how it was run: as §2
RAW264.7 [10] = assay: Anti-inflammatory activity in mouse RAW264.7 cells assessed as inhibition of LPS-induced IL-6 production at 20 uM pretreated for 1 hr followed by LPS stimulation and measured after 18 hrs by ELISA relative to control; format: functional; design: scale not given: the % may be the effect or the level left; how it was run: as §1
RAW264.7 [11] = assay: Anti-inflammatory activity in mouse RAW264.7 cells assessed as inhibition of LPS-induced IL-6 production at 5 uM pretreated for 1 hr followed by LPS stimulation and measured after 18 hrs by ELISA relative to control; format: functional; design: scale not given: the % may be the effect or the level left; how it was run: as §1
RAW264.7 [12] = assay: Anti-inflammatory activity in mouse RAW264.7 cells assessed as inhibition of LPS-induced TNFalpha production at 5 uM pretreated for 1 hr followed by LPS stimulation and measured after 18 hrs by ELISA relative to control; format: functional; design: scale not given: the % may be the effect or the level left; how it was run: as §1

SMILES | Activity (RAW264.7 [1]) | Activity (RAW264.7 [2]) | Activity (RAW264.7 [3]) | viability at 18 h, 1 µM [4] | viability at 18 h, 5 µM [5] | Activity (RAW264.7 [6]) | viability at 18 h, 20 µM [7] | Activity (RAW264.7 [8]) | viability at 18 h, 0.1 µM [9] | Activity (RAW264.7 [10]) | Activity (RAW264.7 [11]) | Activity (RAW264.7 [12])
CC1(C)CCC[C@@]2(C)[C@H]1CC[C@@]1(CO1)[C@@H]2C/C=C1\CCOC1=O | 114.8% | 88.6% | 79.7% | 97% | 90.9% | 20.5% | 80.4% | 101.6% | 101% | 22.3% | 35.2% | 48.4%
CC1(C)CCC[C@]2(C)[C@H]3CC(=O)O[C@]3(C)CC[C@@H]12 | 104.8% | 101% | 100.3% | 96.6% | 97.2% | 63.9% | 95.9% | 94.6% | 99.3% | 89.7% | 93.8% | 79.9%
C=C1CC[C@H]2C(C)(C)CCC[C@]2(C)[C@H]1/C=C/C1=CCOC1=O [VILLOSIN] | 80.4% | 86.6% | 87.6% | 105% | 103% | 133.5% | 59% | 98.4% | 104% | 170.1% | 101.5% | 74.6%
C=C1CC[C@H]2C(C)(C)CCC[C@]2(C)[C@H]1C/C=C1\CC(OCC)OC1=O (stereo not given in full) | 101.6% | 86.8% | 100.3% | 100% | 94.9% | 48.1% | 96.3% | 102.3% | 102% | 80.9% | 95.9% | 65.3%
C=C1CC[C@H]2C(C)(C)CCC[C@]2(C)[C@H]1C/C=C1\CC(OC)OC1=O (stereo not given in full) | 104.7% | 77.7% | 79.1% | 102% | 101% | 27.5% | 100% | 101% | 102% | 59.9% | 70% | 44.7%
C=C1CC[C@H]2C(C)(C)CCC[C@]2(C)[C@H]1C[C@@H](O)C1=CCOC1=O [CURCUCOMOSIN C] | 112% | 101.5% | 84% | 111% | 108% | 33.4% | 91.9% | 100.6% | 109% | 47.1% | 75.6% | 79.3%
C=C1CC[C@H]2C(C)(C)CCC[C@]2(C)[C@H]1C/C=C1\C(=O)OC[C@H]1O | 98.7% | 71.6% | 76.9% | 95.5% | 81.7% | 4.8% | 47.5% | 100.7% | 100% | 10.1% | 32.2% | 17.5%
C=C1CC[C@H]2C(C)(C)CCC[C@]2(C)[C@H]1C[C@H](O)[C@H]1C(=O)OC[C@H]1O | 111.1% | 108.6% | 101.7% | 106% | 107% | 86.8% | 98.3% | 104.6% | 108% | 71.8% | 104.3% | 109.5%
C=C1CC[C@H]2C(C)(C)CCC[C@]2(C)[C@H]1C/C=C1\CCOC1=O | 104.4% | 94.6% | 93.9% | 107% | 102% | 52.6% | 100% | 103% | 103% | 76.3% | 83.9% | 73.1%
C=C1CC[C@H]2C(C)(C)CCC[C@]2(C)[C@H]1C/C=C(\CCO)C(=O)O | 104.7% | 80.7% | 88.3% | 99.2% | 96.6% | 50.2% | 87.6% | 106% | 102% | 63.5% | 79.9% | 60.7%
C=C1CC[C@H]2C(C)(C)CCC[C@]2(C)[C@H]1C/C=C1/CCOC1=O | 99.8% | 81.8% | 94.1% | 101% | 95.4% | 48% | 85% | 101.5% | 103% | 64.8% | 85.6% | 69.9%
C=C1CC[C@H]2C(C)(C)CCC[C@]2(C)[C@H]1CC=O | 104% | 91.7% | 95% | 101% | 101% | 48.5% | 91.9% | 100% | 100% | 72.8% | 93% | 73.7%
C=C1CC[C@H]2C(C)(C)CCC[C@]2(C)[C@H]1C/C=C1\C=COC1=O | 94.1% | 84.6% | 99.6% | 97.7% | 90.8% | 26.6% | 82.6% | 99% | 102% | 61.5% | 85.9% | 53.6%
CC1(C)CCC[C@@]2(C)[C@H]1CC[C@]1(CO1)[C@@H]2C/C=C1\CCOC1=O | 100.3% | 88.3% | 92.3% | 97.6% | 95.1% | 33.1% | 85.7% | 102.3% | 97.8% | 63.9% | 81.4% | 55.6%
C=C1CC[C@H]2C(C)(C)CCC[C@]2(C)[C@H]1C/C=C1\CC(O)OC1=O (stereo not given in full) | 100.2% | 89.6% | 82.4% | 92.7% | 86.3% | 71.1% | 79% | 99.1% | 102% | 59.4% | 64% | 81.9%
